Active and inactive are the calls of the source. The rule behind the calls is not given here.
What was measured:
[1] = biological target: T1, Ribonucleoside-diphosphate reductase large subunit (Homo sapiens) (UniProt P23921); assay: Inhibition of RRM1 in human U2OS cells assessed as gammaH2AX induction at 0.5 to 125 uM after 2 hrs by FITC/propidium iodide-staining based flow cytometry in presence of SCH900776; format: cell-based
T1 sequence (whole entry): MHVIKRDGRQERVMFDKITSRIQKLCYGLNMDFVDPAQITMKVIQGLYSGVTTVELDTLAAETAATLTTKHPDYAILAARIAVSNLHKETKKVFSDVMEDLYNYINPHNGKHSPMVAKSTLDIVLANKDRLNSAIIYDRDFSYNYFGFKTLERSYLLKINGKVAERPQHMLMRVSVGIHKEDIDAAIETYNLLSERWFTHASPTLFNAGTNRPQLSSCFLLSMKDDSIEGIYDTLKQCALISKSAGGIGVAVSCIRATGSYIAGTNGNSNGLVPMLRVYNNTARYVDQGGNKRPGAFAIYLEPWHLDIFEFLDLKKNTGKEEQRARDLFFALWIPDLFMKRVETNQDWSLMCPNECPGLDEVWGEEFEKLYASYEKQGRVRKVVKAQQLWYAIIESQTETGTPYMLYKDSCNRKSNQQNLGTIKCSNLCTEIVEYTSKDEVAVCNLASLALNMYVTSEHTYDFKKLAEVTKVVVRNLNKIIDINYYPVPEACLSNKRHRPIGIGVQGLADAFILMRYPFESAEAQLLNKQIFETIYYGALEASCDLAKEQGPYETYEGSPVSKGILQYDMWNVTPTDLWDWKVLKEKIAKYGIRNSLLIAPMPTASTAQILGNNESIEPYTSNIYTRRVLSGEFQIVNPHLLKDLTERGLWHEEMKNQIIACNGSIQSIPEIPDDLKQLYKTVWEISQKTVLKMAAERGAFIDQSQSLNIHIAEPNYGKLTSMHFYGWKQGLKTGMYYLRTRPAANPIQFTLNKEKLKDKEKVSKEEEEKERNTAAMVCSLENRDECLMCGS
Outline: (§1)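 U2OS cells were given titrated compound overnight, then kept with or without 0.5 uM SCH 900776 for a further 2 h in the compound's presence. Cells were fixed and permeabilized in 70% ethanol, stained with FITC anti-γH2AX antibody and counterstained with propidium iodide. Read-out was flow cytometry or imaging, given as % γH2AX-positive cells.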

[2] = biological target: T1, Ribonucleoside-diphosphate reductase large subunit (Homo sapiens); assay: Inhibition of RRM1 in human U2OS cells assessed as gammaH2AX induction at 0.5 to 125 uM after 2 hrs by FITC/propidium iodide-staining based flow cytometry in absence of SCH900776; format: cell-based; outline: as §1
[3] = biological target: T1, Ribonucleoside-diphosphate reductase large subunit (Homo sapiens); assay: Inhibition of RRM1 in human U2OS cells assessed as gammaH2AX induction after 2 hrs by FITC/propidium iodide-staining based flow cytometry in presence of SCH900776; format: cell-based; outline: as §1
[4] = Binding affinity to yeast RRM1 assessed as reduction of unbound compound level by line-broadening NMR spectroscopy; design: species or system Saccharomyces cerevisiae
Saccharomyces cerevisiae [5] = assay: Binding affinity to yeast RRM1 assessed as reduction of free compound level by line-broadening NMR spectroscopy relative to control; design: scale not given: the % may be the effect or the level left
Saccharomyces cerevisiae [6] = assay: Binding affinity to yeast RRM1 assessed as reduction of unbound-compound level at 200 uM by NOESY-spectroscopy
[7] = Competitive binding affinity to yeast RRM1 assessed as reduction in CDP NMR signals by STD-NMR spectroscopy; design: species or system Saccharomyces cerevisiae
[8] = biological target: T2, Ribonucleotide reductase (Homo sapiens) (UniProt P23921+Q7LG56); assay: Inhibition of human RRM1/RNR2 activity using CDP as substrate assessed as reduction of dCDP production at 100 uM preincubated for 30 mins followed by substrate addition measured after 1 hr by NMR spectroscopy; format: protein-complex assay
Outline: (§2)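 Human RRM1 and RNR2 were run at 27 °C in 50 mM d-Tris in D2O, pH 7.6, with 10 mM d-DTT. Compound was preincubated 30 min with active enzyme and 1 mM ATP. CDP was then added to start the reaction, which was heat-quenched after 1 h. 1H NMR measured dCDP formed and CDP consumed against control spectra. Controls were dATP, didox and gemcitabine diphosphate.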

[9] = biological target: T1, Ribonucleoside-diphosphate reductase large subunit (Homo sapiens); assay: Inhibition of RRM1 in human CEM cells assessed as depletion of dATP level at 1 uM after 2 hrs by HPLC analysis; format: cell-based; details: CCRF-CEM
Outline: (§3)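 CEM cells were treated for 2 h, with untreated cells as control. Pellets were taken up in ice-cold water and deproteinized with an equal volume of 6% TCA. Supernatants were neutralized with NH4OH, then run on ion-pair HPLC (tetrabutylammonium hydroxide/KH2PO4, pH 7.0 gradient) with UV detection at 260 nm. Pool levels are peak AUC, in triplicate.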

[10] = biological target: T2, Ribonucleotide reductase (Homo sapiens); assay: Inhibition of human RRM1/RNR2 activity using CDP as substrate assessed as reduction of CDP consumption at 100 uM preincubated for 30 mins followed by substrate addition measured after 1 hr by NMR spectroscopy; format: protein-complex assay; outline: as §2
[11] = biological target: T1, Ribonucleoside-diphosphate reductase large subunit (Homo sapiens); assay: Inhibition of RRM1 in human CEM cells assessed as depletion of dCTP level at 1 uM after 2 hrs by HPLC analysis; format: cell-based; details: CCRF-CEM; outline: as §3
[12] = biological target: T1, Ribonucleoside-diphosphate reductase large subunit (Homo sapiens); assay: Inhibition of RRM1 in human CEM cells assessed as depletion of dGTP level at 1 uM after 2 hrs by HPLC analysis; format: cell-based; details: CCRF-CEM; outline: as §3

Row | SMILES | inhibition [1] | inhibition [2] | inhibition [3] | Kd [4] | Activity (Saccharomyces cerevisiae [5]) | Activity (Saccharomyces cerevisiae [6]) | Ki [7] | inhibition [8] | inhibition [9] | inhibition [10] | inhibition [11] | inhibition [12]
1 | Nc1ccn([C@@H]2O[C@H](CO)[C@@H](O)C2(F)F)c(=O)n1 | Active | Active | – | – | – | – | – | – | – | – | – | –
2 | Nc1ccn([C@@H]2O[C@H](CN3CCn4nccc4C3)[C@@H](O)C2(F)F)c(=O)n1 | Active | Active | Dose-dependent effect | 200 µM | 27% | Active | 150 µM | 32% | Active | 32% | Active | Active
3 | C[C@H](NC[C@H]1O[C@@H](n2ccc(N)nc2=O)C(F)(F)[C@@H]1O)c1ccnn1C | Active | Active | Dose-dependent effect | – | – | – | – | – | – | – | – | –
4 | Nc1ccn([C@@H]2O[C@H](CNCCN3CCCC3=O)[C@@H](O)C2(F)F)c(=O)n1 | Active | Active | Dose-dependent effect | – | – | – | – | – | – | – | – | –
5 | Nc1ccn([C@@H]2O[C@H](CNCc3ccco3)[C@@H](O)C2(F)F)c(=O)n1 | Active | Active | Dose-dependent effect | – | – | – | – | – | – | – | – | –

— ChEMBL document CHEMBL3232973, “The identification of novel 5'-amino gemcitabine analogs as potent RRM1 inhibitors” (Bioorg Med Chem, 2014)
